Measurements: ChEMBL document CHEMBL5104221, “ATP Mimetic Attack on the Nucleotide-Binding Domain to Overcome ABC Transporter Mediated Chemoresistance” (ACS Med Chem Lett, 2022)
Active and inactive are the calls of the source. No cut-off for these calls is given here.

Legend:
HCT-116 [1] = test: Cytotoxicity against human HCT-116 cells overexpressing human MDR1 assessed as DNA damage by measuring fluorescence intensity at 100 uM incubated for 30 mins by Hoechst 33342 staining accumulation assay; assay type: functional, cell-based
Summary of the method: (§1)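 Hoechst 33342 retention measured in paclitaxel-resistant HCT116tax cells and in HCT116 cells transfected with MDR1- or BCRP-expressing plasmids. The dye was read by its blue fluorescence without washing. Tariquidar (1 μM) and sodium orthovanadate (500 μM) served as reference inhibitors. Accumulation is expressed relative to the vanadate-induced fluorescence difference, set as 100%.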

HCT-116 [2] = test: Cytotoxicity against human HCT-116 cells overexpressing human MDR1 incubated for 48 hrs by MTT assay; assay type: functional, cell-based; details: HCT-116, 48 h
[3] = Cytotoxicity against paclitaxel-resistant human HCT116tax cells assessed as DNA damage by measuring fluorescence intensity incubated for 30 mins by Hoechst 33342 staining accumulation assay; assay type: functional, cell-based; details: 0.5 h; summary of the method: as §1
HCT-116 [4] = test: Cytotoxicity against human HCT-116 cells overexpressing human BCRP incubated for 48 hrs by MTT assay; assay type: functional, cell-based; details: HCT-116, 48 h
[5] = Cytotoxicity against human HEK293 cells incubated for 48 hrs by MTT assay; assay type: toxicity, cell-based
HCT116tax = test: Cytotoxicity against paclitaxel-resistant human HCT116tax cells assessed as reduction on cell viability at 100 to 200 uM incubated for 48 hrs in presence of paclitaxel by MTT assay; assay type: functional, cell-based; details: dose 100-200 µM
HCT-116 [6] = test: Cytotoxicity against human HCT-116 cells assessed as reduction on cell viability at 100 uM incubated for 48 hrs in presence of paclitaxel by MTT assay; assay type: functional, cell-based
Summary of the method: (§2)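 Wild-type HCT116 cells were exposed for 48 h in OptiMEM, with or without paclitaxel. Viability was read by MTT and normalised to wells containing 0.5% DMSO, taken as 100%.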

[7] = Cytotoxicity against paclitaxel-resistant human HCT116tax cells incubated for 48 hrs by MTT assay; assay type: functional, cell-based
HCT-116 [8] = test: Cytotoxicity against human HCT-116 cells incubated for 48 hrs by MTT assay; assay type: functional, cell-based; details: HCT-116, 48 h; summary of the method: as §2
HCT-116 [9] = test: Cytotoxicity against in human HCT-116 cells overexpressing human BCRP assessed as DNA damage by measuring fluorescence intensity at 100 uM incubated for 30 mins by Hoechst 33342 staining accumulation assay; assay type: functional, cell-based; summary of the method: as §1

| Molecule | Activity (HCT-116 [1]) | EC50 (HCT-116 [2]) | IC50 [3] | EC50 (HCT-116 [4]) | EC50 at 48 h [5] | Activity (HCT116tax) | Activity (HCT-116 [6]) | EC50 [7] | EC50 (HCT-116 [8]) | Activity (HCT-116 [9]) |
| --- | --- | --- | --- | --- | --- | --- | --- | --- | --- | --- |
| CC(C)[C@@H]1NC(=O)[C@@H]2CCCN2C1=O | Active | > 100 µM | 6.2 µM | > 100 µM | > 100 µM | Active | Active | > 100 µM | > 100 µM | Active |
| NC(=O)c1ncn([C@@H]2O[C@H](CO)[C@@H](O)[C@H]2O)c1N [ACADESINE] | Active | > 100 µM | 5.3 µM | > 100 µM | > 100 µM | Active | Active | > 100 µM | > 100 µM | Active |
| Nc1ncnc2c1ncn2[C@@H]1O[C@H](COP(=O)(O)O)[C@@H](O)[C@H]1O [ADENOSINE PHOSPHATE] | Active | > 100 µM | 3.2 µM | > 100 µM | > 100 µM | Active | Active | > 100 µM | > 100 µM | Active |
| NC(=O)c1ncn([C@@H]2O[C@H](CO)[C@@H](O)[C@H]2O)n1 [RIBAVIRIN] | Active | > 100 µM | 5 µM | > 100 µM | > 100 µM | Active | Active | > 100 µM | > 100 µM | Active |
| Nc1ncnc2c1ncn2COCCO | Active | > 100 µM | 7.3 µM | > 100 µM | > 100 µM | Active | Active | > 100 µM | > 100 µM | Active |
| ORTHOVANADATE | Active |  |  |  |  |  |  |  |  | Active |
